Rows were chosen to be rich in hits. Some 3.5% of all compounds tested hit in one or more screens of this group.
MrgX1 agonist: activates human MrgX1 receptor signaling | Q96LB2 | B-score at 10 µM | MrgX1-HEK293 cells, Fluo-4 calcium fluorescence, agonist mode; hits give high values | hit rate 0.44% among 310,000 | AID 588627;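 active = calcium response B-score plate-corrected fluorescence ratio at least 3 library SD, with starting fluorescence B-score inside 5 SD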
Target sequence (Q96LB2 whole entry, looked up): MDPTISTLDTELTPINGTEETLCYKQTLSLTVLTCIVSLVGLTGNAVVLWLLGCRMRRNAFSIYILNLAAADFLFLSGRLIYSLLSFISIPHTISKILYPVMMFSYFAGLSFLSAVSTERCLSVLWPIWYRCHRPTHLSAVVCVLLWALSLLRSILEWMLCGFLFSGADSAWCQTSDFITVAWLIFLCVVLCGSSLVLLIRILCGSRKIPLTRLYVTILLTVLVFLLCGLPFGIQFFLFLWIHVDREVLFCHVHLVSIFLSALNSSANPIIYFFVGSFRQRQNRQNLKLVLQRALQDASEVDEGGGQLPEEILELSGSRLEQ
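Test system: HEK293 cells stably expressing human MrgX1 receptor; Input: fifteen thousand cells per well; Dosing: compound delivered in addition one of three; Schedule: overnight seeding, then 1 h dark dye loading; Technique: Fluo-4 NW calcium fluorescence; Measure: B-scored fluorescence response ratio; Controls: positive and negative controls per plate.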
MrgX1 PAM: allosterically activates human MrgX1 receptor signaling; Q96LB2; MrgX1-HEK293, Fluo-4 calcium flux, FDSS; hits give high values; B-score at 10 µM; hit rate 0.63% among 310,000; AID 588675;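 active = plate-corrected calcium response at least 3 library SD above typical, normal starting fluorescence, not activating the receptor alone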;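 note: compound read alongside a low EC10 to EC30 dose of BAM8-22 agonist; peak minus trough fluorescence over baseline measured at the second addition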
MrgX1 antag: human MrgX1 receptor antagonism, primary screen. B-score at 10 µM. MRGX1-HEK293 calcium flux, Fluo-4, BAM8-22 antagonism; hits give low values. hit rate 1.3% among 310,000. Q96LB2;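 active = calcium-response B-score plate-corrected more than 3 library SD below zero, starting fluorescence within 5 deviations, no agonist response on first addition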;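 note: peak minus trough fluorescence over baseline after final BAM8-22 challenge near maximal dose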
RGS4 inh: human RGS4 inhibition; P49798; HEK293 M3R/RGS4 inducible, Fluo-4 calcium flux; hits give high values; triggered by carbachol at its EC20; B-score at 10 µM; hit rate 0.45% among 310,000; AID 463165;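 active = B-score, a plate-corrected calcium signal, over three deviations above library mean, with baseline fluorescence within five deviations of library mean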;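 note: RGS4 expression induced by doxycycline in cells with stable M3 receptor; B-score is computed from the integrated fluorescence ratio over baseline after carbachol; higher B-score means a larger calcium signal and so more RGS4 inhibition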
Target sequence (P49798 whole entry, looked up): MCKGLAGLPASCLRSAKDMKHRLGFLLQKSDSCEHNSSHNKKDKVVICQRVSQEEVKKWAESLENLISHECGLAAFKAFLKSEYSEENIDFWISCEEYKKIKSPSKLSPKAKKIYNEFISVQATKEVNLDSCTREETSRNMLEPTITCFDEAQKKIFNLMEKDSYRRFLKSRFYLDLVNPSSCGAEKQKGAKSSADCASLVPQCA
RGS4 act: RGS4 potentiation or activation; HEK293 M3R/inducible RGS4, carbachol calcium flux Fluo4; hits give low values; B-score at 10 µM; hit rate 0.92% among 310,000; AID 463111;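 active = B-score of the integrated calcium signal more than 4 SD below the library mean, with starting fluorescence not abnormally high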;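 note: negative B-score means reduced calcium response which marks RGS4 activation or potentiation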
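Assay system: HEK293 FlpIn-TREx cells, stable M3R, doxycycline-inducible RGS4 / Probe or stimulus: carbachol, ECmax concentration / Times: overnight RGS4 induction, 30 min dye load 37 °C, 20 min compound RT / Signal: kinetic calcium fluorescence imaging with Fluo4-AM dye, 2 µM / Measure: Agonist-evoked peak-minus-minimum fluorescence over baseline, integrated ratio, B score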
RGS4 block valid: RGS4 inhibitor validation; shares compounds with RGS4 inh; HEK293 M3R/RGS4, carbachol calcium Fluo-4 fluorescence; carbachol added at its EC20; 0 = buffer wells, 100 = carbachol control; calcium response, % at 10 µM; hit rate 65% among 1,700; AID 492999;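 active = duplicate-averaged calcium response above the buffer-only control mean plus 5 SD of those controls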;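 note: integrated fluorescence ratio F max minus min over baseline F0; higher response in RGS4-induced cells means RGS4 inhibition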
RGS4 uninduced: non-induced cell nonspecific activity of RGS4 inhibitors. activity (percent), % at 10 µM. hit rate 20% among 1,900. HEK293 M3R non-induced, carbachol calcium Fluo-4; submaximal (EC20) carbachol stimulus; buffer wells 0%, carbachol control wells 100%. shares compounds with RGS4 inh; call rule not given here;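 note: RGS4 induction absent so cells express M3R without RGS4; higher means more calcium signal and flags a non-specific hit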
RGS4 inh ctr2: second counter-screen for RGS4 inhibitors: non-induced cells without carbachol; shares compounds with RGS4 inh; HEK293 M3R/RGS4 non-induced, Fluo-4 calcium, no carbachol; normalised: buffer wells 0%, carbachol wells 100%; calcium response (agonist-mode artifact), % at 10 µM; hit rate 22% among 1,900; AID 493001;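 active = duplicate-averaged calcium rise in uninduced cells above buffer wells' mean plus 5 SD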
Active calls of the source: *; i = inactive; · = no result shown.

SMILES	MrgX1 agonist	MrgX1 PAM	MrgX1 antag	RGS4 inh	RGS4 act	RGS4 block valid	RGS4 uninduced	RGS4 inh ctr2
O=[N+]([O-])c1cc(C(F)(F)F)ccc1NCCc1c[nH]c2ccc(O)cc12	i	i	i	12.6*	i	20.0%*	i	i
Cc1cccc(N2C(=O)N3[C@@H]4c5ccccc5OC[C@@H]4[C@@H](c4ccccc4)[C@@]3(C)C2=O)c1	i	i	i	i	i	·	i	i
Cc1nn(C)c(C(=O)NNC(=S)NC2CCCCC2)c1Br	i	i	i	8.47*	i	23.0%*	32.0%*	i
Cc1ccc(-n2c(O)c(/C=C3/C(c4ccccc4)=Nc4ccccc43)c(=O)[nH]c2=O)cc1	29*	i	i	9.78*	i	5.0%*	i	49.0%*
CC(C)(C)OC(=O)NC1CCN(S(=O)(=O)c2ccc3c(c2)OCCO3)CC1	i	i	i	i	i	·	·	·
Cc1ccc(/C=C2\C(=O)ON=C2c2ccccc2)o1	i	i	i	i	i	·	·	·
CC1C/C(=C/c2ccccn2)C(=O)/C(=C/c2ccccn2)C1 (stereo unspecified)	i	i	i	10.2*	i	36.5%*	i	13.0%*
COc1cc(/C=C(\C#N)C(N)=O)ccc1OS(=O)(=O)c1ccc(C)cc1	42.6*	i	i	4.86*	i	30.0%*	40.5%*	31.0%*
Cc1ccc(-c2nc3sc(C#N)c(N)n3c(=O)c2C#N)cc1	i	i	i	i	i	·	·	·
Cc1ccc(Cn2cccc2/C=C2/C(=N)N3C=CSC3=NC2=O)cc1	i	i	i	i	i	i	i	i
O=C(OC1CCCCC1=O)c1cccc(S(=O)(=O)N2CCCCC2)c1 (stereo unspecified)	i	i	i	i	i	·	·	·
O=C/C=C/c1c(-c2ccccc2)cc2oc3ccccc3cc1-2	35*	i	i	24.2*	i	15.5%*	i	i
CCCC1CCC(C(=O)Nn2cnc3ccccc3c2=O)CC1 (stereo unspecified)	i	i	i	i	i	·	·	·
O=C1Nc2ccccc2/C1=N/N=C/c1cccc(O)c1	i	i	i	8.95*	i	19.5%*	47.0%*	i
COc1ccc(CCNC(=O)C(NS(=O)(=O)c2ccc3c(c2)CCN3C(C)=O)C(C)C)cc1OC (stereo unspecified)	i	i	i	i	i	·	·	·
CCOc1ccc2cc(/C=C/C(=O)c3ccco3)c(Cl)nc2c1	i	i	i	i	i	i	i	40.0%*
Cc1ccc(C(=O)N[C@H](C(=O)OCc2cc(=O)oc3cc(C)ccc23)C(C)C)cc1	i	i	i	i	i	·	·	·
CC(=O)Nc1ccc(NC(=S)Nc2ccc(Br)cc2)cc1	i	i	i	i	i	·	·	·
O=C(Nc1ccc2c(c1)OCO2)C1CC(c2cccc(Br)c2)=NO1 (stereo unspecified)	i	i	i	i	i	·	·	·
COCc1nnc(NC(=O)CCc2ccc(OC)cc2)s1	i	i	i	5.04*	i	30.5%*	i	i
O=C(CSCC(=O)N1CCCCC1)Nc1nc(-c2ccc(Cl)s2)cs1	i	i	i	9.34*	i	i	i	i
Cc1ccccc1NC(=O)C(=Cc1ccc(C(=O)O)cc1)C(=O)Nc1ccccc1C	·	·	·	10.1*	i	53.0%*	i	i
O=C(O)CNC(=O)C(c1ccccc1)c1ccccc1	i	i	i	i	i	·	·	·
Nc1ccc2nc(-c3ccccc3)sc2c1	i	i	i	i	i	·	·	·
O=C(CN1CCN(c2ccc(O)cc2)CC1)NC(c1ccccc1)c1ccccc1	i	i	i	12.9*	i	i	i	i
SMILES	MrgX1 agonist	MrgX1 PAM	MrgX1 antag	RGS4 inh	RGS4 act	RGS4 block valid	RGS4 uninduced	RGS4 inh ctr2
Cc1cccc(C)c1NC(=O)NNC(=O)c1cc(C(C)(C)C)nn1Cc1ccccc1	i	i	i	i	i	·	·	·
Cc1cc2cc(C)c(NCCNC(=O)c3ccccc3F)nc2cc1C	i	i	i	i	i	i	i	i
O=C(c1ccco1)N1CCN(c2ncnc3c(-c4ccc(Cl)cc4)nsc23)CC1	i	i	i	5.15*	i	i	i	i
O=C(/C=C/c1ccccc1Cl)NCc1cccs1	i	i	i	i	i	·	·	·
O=C(NCc1ccccc1)C(=O)NCC1OCCN1C(=O)c1ccc(Cl)cc1 (stereo unspecified)	i	i	i	i	i	·	·	·
O=C(NC(C(=O)N/N=C/c1c2ccccc2cc2ccccc12)c1n[nH]c(=O)c2ccccc12)c1ccccc1 (stereo unspecified)	i	i	i	i	i	i	i	127.5%*
CC1(C)CC(=O)C(C(C2=C(O)CC(C)(C)CC2=O)c2ccco2)C(=O)C1 (stereo unspecified)	i	i	i	6.99*	i	21.5%*	i	i
CC1CCN(Cc2c(O)ccc3c(=O)c(-c4nc5ccccc5s4)c(N)oc23)CC1	i	i	i	6.34*	i	12.5%*	i	i
CC(=O)c1cccc(NC(=O)COC(=O)c2ccccc2C)c1	i	i	i	i	i	·	·	·
C/C(=N\N=C(/N)SC1CC(=O)N(c2ccc(Br)cc2)C1=O)c1cccs1 (stereo unspecified)	i	i	i	10.6*	i	37.0%*	31.0%*	i
O=C(Nc1ccc(O)cc1)c1cc2ccccc2c(=O)s1	i	i	i	i	i	·	·	·
Cc1cc(/C=C(\C#N)C(=O)NC2CCCCCC2)c(C)n1C	i	i	i	i	i	·	·	·
Cc1cc(C)cc(-n2c3nc4ccccc4nc3c3c(=O)n(Cc4ccco4)cnc32)c1	i	i	i	5.87*	i	11.5%*	i	15.0%*
CCCCC1=CC2=C(c3ccco3)C(=O)C(C)(OC(=O)c3ccc(OC)cc3)C(=O)C2=CN1CCc1ccccn1 (stereo unspecified)	i	i	i	i	i	·	48.0%*	i
O=C(Nc1cccc(Cl)c1Cl)C1CCN(C(=O)c2cccs2)CC1	i	i	i	i	i	·	·	·
COc1ccc(N(CC(=O)Nc2cc(OC)ccc2OC)S(C)(=O)=O)cc1	i	i	i	i	i	·	·	·

Screening results from PubChem BioAssay.
